The source made the active and inactive calls. No cut-off for these calls is given here.
Columns and labels:
[1] = target: T1, ATP-dependent translocase ABCB1 (Homo sapiens, UniProt P08183); assay: Inhibition of ABCB1 in human SW620/AD300 cells assessed as potentiation of paclitaxel-induced cytotoxicity after 72 hrs by MTT assay; type: cell-based
Outline: (§1)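 SW620/AD300 cells (~5×10^3/well) treated with graded paclitaxel with or without modulator (2 µM, or 0.5-2 µM in dose series; 0.1% DMSO solvent control) for 72 h; MTT (5 mg/mL stock) added 4 h, absorbance 490 nm. IC50 as mean ± SD of three independent runs; reversal fold = paclitaxel IC50 without/with modulator.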

[2] = target: T1, ATP-dependent translocase ABCB1; assay: Inhibition of ABCB1 in human SW620/AD300 cells assessed as decrease in rhodamine 123 efflux up to 4 uM preincubated for 4 hrs followed by 30 mins incubation in Rho-123 containing medium and subsequent incubation in Rho-123 free medium up to 120 mins by flow cytometry; type: cell-based
Outline: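 Cells loaded with rhodamine 123 as in the accumulation assay (4 h compound pre-exposure, 1 µg/mL dye 30 min, 37℃), then kept in dye-free medium with or without reversal agent for 30, 60, 90 or 120 min at 37℃; intracellular fluorescence read by flow cytometry at 488/530 nm. Three independent experiments.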

[3] = target: T1, ATP-dependent translocase ABCB1; assay: Inhibition of ABCB1 in human SW620/AD300 cells assessed as potentiation of paclitaxel-induced cytotoxicity by measuring fold reduction in paclitaxel IC50 at 0.5 uM after 72 hrs by MTT assay; type: cell-based; outline: as §1
Cytochrome P450 3A4 = Cytochrome P450 3A4 (Homo sapiens, UniProt P08684); assay: Inhibition of recombinant human CYP3A4 up to 32 uM in presence of NADPH generating system by fluorescence assay; type: ADME; conditions: recombinant enzyme
Sequence of Cytochrome P450 3A4 (P08684 whole entry): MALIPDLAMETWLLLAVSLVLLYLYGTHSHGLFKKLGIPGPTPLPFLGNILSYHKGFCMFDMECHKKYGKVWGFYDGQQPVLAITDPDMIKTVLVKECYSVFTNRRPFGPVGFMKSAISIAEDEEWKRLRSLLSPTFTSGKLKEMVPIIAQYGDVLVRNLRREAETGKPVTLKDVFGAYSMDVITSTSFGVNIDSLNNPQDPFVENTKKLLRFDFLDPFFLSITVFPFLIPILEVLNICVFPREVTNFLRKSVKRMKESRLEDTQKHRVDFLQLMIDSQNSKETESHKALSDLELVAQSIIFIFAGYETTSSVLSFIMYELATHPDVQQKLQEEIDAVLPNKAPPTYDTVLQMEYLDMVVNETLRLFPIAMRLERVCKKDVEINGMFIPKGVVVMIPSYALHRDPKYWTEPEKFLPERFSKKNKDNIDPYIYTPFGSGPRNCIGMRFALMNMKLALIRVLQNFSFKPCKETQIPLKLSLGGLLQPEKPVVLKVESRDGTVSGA

[4] = target: T1, ATP-dependent translocase ABCB1; assay: Inhibition of ABCB1 in human SW620/AD300 cells assessed as potentiation of paclitaxel-induced cytotoxicity by measuring fold reduction in paclitaxel IC50 at 2 uM after 72 hrs by MTT assay relative to paclitaxel alone; type: cell-based; outline: as §1
[5] = Cytotoxicity against human SW620/AD300 cells assessed as survival at 2 uM after 72 hrs by MTT assay relative to control; type: cell-based; conditions: read-out: Survival
[6] = Cytotoxicity against human SW620 cells assessed as survival at 2 uM after 72 hrs by MTT assay relative to control; type: cell-based, SW-620; conditions: read-out: Survival
[7] = target: T1, ATP-dependent translocase ABCB1; assay: Inhibition of ABCB1 in human SW620/AD300 cells assessed as potentiation of paclitaxel-induced cytotoxicity by measuring fold reduction in paclitaxel IC50 at 1 uM after 72 hrs by MTT assay; type: cell-based; outline: as §1
SW620/AD300 = assay: Effect on subcellular localization of ABCB1 in human SW620/AD300 cells at 2 uM after 48 hrs by Hoechst 33258 staining-based immunofluorescence assay; type: functional, cell-based
Outline: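 About 1×10^4 cells on coverslips incubated with compound 48 h, fixed in 4% paraformaldehyde ≥20 min, blocked 2 h in PBS with 5% BSA, anti-ABCB1 primary overnight at 4℃, Alexa Fluor 488 anti-goat secondary 2 h, nuclei stained with Hoechst 33258 20 min; imaged by laser scanning confocal microscopy.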

T1 sequence (P08183 whole entry): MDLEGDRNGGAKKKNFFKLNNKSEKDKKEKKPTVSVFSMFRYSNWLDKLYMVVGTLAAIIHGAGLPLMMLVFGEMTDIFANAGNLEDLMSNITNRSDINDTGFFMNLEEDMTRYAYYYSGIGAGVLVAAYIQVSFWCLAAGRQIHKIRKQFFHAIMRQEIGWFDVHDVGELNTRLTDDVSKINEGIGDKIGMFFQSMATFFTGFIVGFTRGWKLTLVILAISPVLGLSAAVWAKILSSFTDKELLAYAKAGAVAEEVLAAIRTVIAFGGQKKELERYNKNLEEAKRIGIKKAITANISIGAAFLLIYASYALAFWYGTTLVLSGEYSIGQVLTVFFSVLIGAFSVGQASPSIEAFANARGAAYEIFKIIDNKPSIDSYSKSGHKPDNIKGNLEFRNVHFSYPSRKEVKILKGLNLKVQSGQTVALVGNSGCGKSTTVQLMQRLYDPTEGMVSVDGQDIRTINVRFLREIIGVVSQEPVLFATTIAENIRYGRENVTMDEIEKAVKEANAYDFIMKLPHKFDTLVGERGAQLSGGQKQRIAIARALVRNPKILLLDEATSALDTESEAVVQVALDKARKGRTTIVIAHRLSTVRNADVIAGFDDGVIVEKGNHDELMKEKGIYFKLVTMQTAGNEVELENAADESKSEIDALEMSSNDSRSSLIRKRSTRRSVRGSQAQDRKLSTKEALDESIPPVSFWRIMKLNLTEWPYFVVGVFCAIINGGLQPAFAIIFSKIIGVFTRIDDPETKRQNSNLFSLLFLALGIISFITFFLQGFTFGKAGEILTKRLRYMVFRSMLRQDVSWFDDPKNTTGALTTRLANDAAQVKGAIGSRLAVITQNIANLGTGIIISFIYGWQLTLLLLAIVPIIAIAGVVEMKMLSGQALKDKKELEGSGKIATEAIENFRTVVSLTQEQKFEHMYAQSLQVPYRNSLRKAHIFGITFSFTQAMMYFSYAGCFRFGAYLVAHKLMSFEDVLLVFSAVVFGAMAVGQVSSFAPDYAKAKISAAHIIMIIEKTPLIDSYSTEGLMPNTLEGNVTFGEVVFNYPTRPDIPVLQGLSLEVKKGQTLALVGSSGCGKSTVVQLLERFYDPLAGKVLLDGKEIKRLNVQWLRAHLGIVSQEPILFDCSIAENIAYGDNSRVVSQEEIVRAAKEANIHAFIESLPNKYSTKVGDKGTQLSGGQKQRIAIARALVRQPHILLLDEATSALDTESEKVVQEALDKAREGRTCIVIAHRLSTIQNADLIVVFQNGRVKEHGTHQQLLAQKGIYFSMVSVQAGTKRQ

## COc1ccc(CCN(C)CCCC(C#N)(c2ccc(OC)c(OC)c2)C(C)C)cc1OC (stereo unspecified)
[1]
  inhibition (INH): Dose-dependent effect

## COc1cc(-c2nc(SCC(=O)NC(=O)Nc3ccccc3)nc(Nc3cccc(Cl)c3)c2C#N)cc(OC)c1OC
[2]
  inhibition (INH): Active
[3]
  fold change (FC): 37.04
Cytochrome P450 3A4
  inhibition (INH): Not Active
[4]
  fold change (FC): 261.63
[1]
  inhibition (INH): Dose-dependent effect
[5]
  viability at 72 h, 2 µM: > 90%
[6]
  viability at 72 h, 2 µM: > 90%
[7]
  fold change (FC): 26.33
SW620/AD300
  Activity: inactive

## COc1cc(-c2nc(SCc3cn(CC(=O)NC(=O)Nc4ccccn4)nn3)nc(Nc3ccc(Cl)cc3)c2C#N)cc(OC)c1OC
[4]
  fold change (FC): 1.71
[5]
  viability at 72 h, 2 µM: > 90%
[6]
  viability at 72 h, 2 µM: > 90%

## CC(C)c1ccc(-c2nc(SCc3cn(CC(=O)NC(=O)Nc4ccccn4)nn3)nc(Nc3cccc(Cl)c3)c2C#N)cc1
[4]
  fold change (FC): 2.71
[5]
  viability at 72 h, 2 µM: > 90%
[6]
  viability at 72 h, 2 µM: > 90%

## COc1cc(-c2nc(SCc3cn(CC(=O)NC(=O)Nc4ccccn4)nn3)nc(Nc3ccc(C(C)C)cc3)c2C#N)cc(OC)c1OC
[4]
  fold change (FC): 13.16
[5]
  viability at 72 h, 2 µM: > 90%
[6]
  viability at 72 h, 2 µM: > 90%

## COc1cc(-c2nc(SCC(=O)NC(=O)Nc3ccccn3)nc(Nc3ccc(Br)cc3)c2C#N)cc(OC)c1OC
[2]
  inhibition (INH): Active
[3]
  fold change (FC): 8.019
Cytochrome P450 3A4
  inhibition (INH): Not Active
[4]
  fold change (FC): 190.27
[1]
  inhibition (INH): Dose-dependent effect
[5]
  viability at 72 h, 2 µM: > 90%
[6]
  viability at 72 h, 2 µM: > 90%
[7]
  fold change (FC): 32.2
SW620/AD300
  Activity: inactive

## CC(C)c1ccc(Nc2nc(SCc3cn(CC(=O)NC(=O)Nc4ccccn4)nn3)nc(-c3ccc(Br)cc3)c2C#N)cc1
[4]
  fold change (FC): 1.7
[5]
  viability at 72 h, 2 µM: > 90%
[6]
  viability at 72 h, 2 µM: > 90%

## CC(C)c1ccc(-c2nc(SCc3cn(CC(=O)NC(=O)Nc4ccccn4)nn3)nc(Nc3ccccc3)c2C#N)cc1
[4]
  fold change (FC): 1.65
[5]
  viability at 72 h, 2 µM: > 90%
[6]
  viability at 72 h, 2 µM: > 90%

## Cc1ccc(Nc2nc(SCc3cn(CC(=O)NC(=O)Nc4ccccn4)nn3)nc(-c3ccc(C)cc3)c2C#N)cc1
[4]
  fold change (FC): 17.37
[5]
  viability at 72 h, 2 µM: > 90%
[6]
  viability at 72 h, 2 µM: > 90%

## CC(C)c1ccc(-c2nc(SCc3cn(CC(=O)NC(=O)Nc4ccccn4)nn3)nc(Nc3ccccc3Cl)c2C#N)cc1
[4]
  fold change (FC): 4.75
[5]
  viability at 72 h, 2 µM: > 90%
[6]
  viability at 72 h, 2 µM: > 90%

## COc1cc(-c2nc(SCC(=O)NC(=O)Nc3ccccc3)nc(Nc3cccc([N+](=O)[O-])c3)c2C#N)cc(OC)c1OC
[4]
  fold change (FC): 21.04
[5]
  viability at 72 h, 2 µM: > 90%
[6]
  viability at 72 h, 2 µM: > 90%

## COc1ccccc1Nc1nc(SCc2cn(CC(=O)NC(=O)Nc3ccccn3)nn2)nc(-c2ccc(C(C)C)cc2)c1C#N
[4]
  fold change (FC): 10.18
[5]
  viability at 72 h, 2 µM: > 90%
[6]
  viability at 72 h, 2 µM: > 90%

— ChEMBL document CHEMBL4138318, “Discovery of 5-Cyano-6-phenylpyrimidin Derivatives Containing an Acylurea Moiety as Orally Bioavailable Reversal Agents against P-Glycoprotein-Mediated Mutidrug Resistance” (J Med Chem, 2018)
